14 compounds from PubChem BioAssay can be followed below.

Experiment [1] is described as follows: inhibitors of TNFa-induced NFkB p65 translocation, primary screen, imaging, HUVEC, MLSMR starter and 10KST1 sets (AID 438;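 active = inhibition above 20% together with a positive visual image hit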;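 also: compound added about 3h40 before a 20 min TNFalpha stimulation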;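 as to inhibition: signal is the nuclear over cytoplasmic p65 intensity ratio per well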). The note with it: HUVEC TNFa-induced p65 nuclear translocation; cell count: measured here: nuclei count (cytotoxicity indicator), at 2.08 µM; inhibition: at 2 µM, stronger effect = higher value, 0% TNFa-plus-vehicle, 100% no-TNFa wells.
Experiment [2] in a line: reduction of polyQ htt aggregates in cells – imaging, exon1htt(103Q)mCFP cells, high-content imaging, primary screen (AID 483;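 active = visual image review flags a hit and inhibition of aggregation exceeds 20%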;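 also: compound exposure lasted 3 days before fixation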;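 as to nuclei count: percent of the per-plate median nuclei count of sample wells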). The note with it: exon1htt(103Q)mCFP cell line, aggregate imaging, at 2 µM; inhibition of aggregation: stronger effect = higher value; nuclei count: measured here: cell count, toxicity.
Experiment [3] is described as follows: endothelial E-selectin expression blockers – imaging, HUVEC, immunofluorescence, MLSMR starter and 10KST1 sets, primary screen (AID 487).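 As to inhibition: signal is fraction of cell area covered by stained E-selectin grains.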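 As to nuclei count: 100% = median nuclei count of all wells on the same plate.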 To be noted: HUVEC TNFalpha-induced E-selectin immunofluorescence imaging, at 2 µM; inhibition: stronger effect = higher value; nuclei count: measured here: cell number, toxicity.
Experiment [4] concerns the target Voltage-gated potassium channel subunit beta-2 (Rattus norvegicus) (UniProt P62483). Briefly: inhibitors of rat Kvbeta2 reductase activity – biochemical, NADPH fluorescence, primary screen (AID 622;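 active = fluorescence slope higher than the sample average by over 3 SD, cut at about -0.22 in these data, passing the limit was not always enough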;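 also: slope of raw intensity against log time taken from 70 to 1610 s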). To be noted: recombinant KvBeta, 4-cyanobenzaldehyde reduction, at 10 µM, stronger effect = higher value.
The target is the same in experiment [5]. Briefly: enhancers of rat Kvbeta2 NADPH turnover – biochemical, NADPH fluorescence, primary screen (AID 623;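 active = NADPH fluorescence slope more negative than the mean of all samples by about 3 SD, 99.7% confidence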;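 also: fluorescence intensity change per second fitted from 20 to 320 s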). The note with it: Recombinant KvBeta, NADPH fluorescence decrease slope, 10 min; at 10 µM; stronger effect = lower value.
In experiment [6] the target is Muscarinic acetylcholine receptor M4 (Homo sapiens) (UniProt P08173). The experiment is described as follows: M4-linked GIRK flux change, two-sided – cell-based, HEK293 M4/GIRK, thallium flux, BTC-AM, M4 allosteric agonist project, primary screen (AID 625;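 active = fluorescence slope after compound addition differing from the mean of all tested samples at 99.7% confidence, mostly higher but some lower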;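 also: thallium influx through GIRK channels coupled to M4 in HEK293 cells with BTC-AM dye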). To be noted: at 10 µM, actives lie on both sides. The method in brief:
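Material: HEK293 cells with M4 receptor and GIRK channels; Times: cells overnight at 37 °C, BTC-AM loading 1 h, reads 2 min total; Technique: kinetic BTC-AM fluorescence sampled at 1 Hz, 10 s pre-addition baseline; Read-out basis: slope over 15–24 s of trace normalized to starting intensity; Controls: carbachol positive, DMSO negative.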

A short description of experiment [7]: blockers of RIG-like receptor reporter activation – cell-based, Sendai virus stimulus, luciferase, 10K MLSCN set, TLR/RLR signaling modifier project, primary screen (AID 602276;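 active = inhibition at or above 50% at 10 µM; inactive = inhibition below 50%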;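 also: firefly luciferase from ISG56 promoter only with Renilla not read in this screen; 0% = Sendai virus plus DMSO and 100% = medium plus DMSO without virus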). To be noted: HEK293 RL24 IRF3 luciferase reporter, at 10 µM, stronger effect = higher value.
Experiment [8] in a line: TLR3 IRF3 reporter activation blockers – cell-based, poly I:C stimulus, luciferase, 10K MLSCN set, primary screen (AID 602277;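 active = inhibition of the reporter signal at or above 50%; inactive = inhibition below 50%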). The note with it: HEK293-TLR3 RL24 IRF3 luciferase reporter, at 10 µM, stronger effect = higher value. A general note: Reporter assays use an easily measured gene product as a stand-in for the process of interest.

Active and inactive are the calls of the source.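 The calls were made as follows, unless noted: active = visually confirmed hit in the image check and inhibition above 20%; inconclusive = visually confirmed hit but inhibition not above 20%; inactive = no visual hit in the image check.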

Sequence of Voltage-gated potassium channel subunit beta-2 (Rattus norvegicus) (P62483 whole entry, looked up): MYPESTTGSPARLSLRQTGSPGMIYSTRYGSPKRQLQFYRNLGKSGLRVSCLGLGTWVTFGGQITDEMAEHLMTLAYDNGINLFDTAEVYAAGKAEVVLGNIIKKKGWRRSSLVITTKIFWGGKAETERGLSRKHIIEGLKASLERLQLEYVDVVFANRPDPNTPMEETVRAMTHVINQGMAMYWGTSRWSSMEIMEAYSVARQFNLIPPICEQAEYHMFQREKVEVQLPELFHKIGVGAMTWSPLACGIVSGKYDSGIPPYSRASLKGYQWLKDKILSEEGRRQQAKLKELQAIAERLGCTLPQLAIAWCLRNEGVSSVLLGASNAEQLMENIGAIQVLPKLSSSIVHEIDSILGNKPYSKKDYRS
Sequence of Muscarinic acetylcholine receptor M4 (Homo sapiens) (P08173 whole entry, looked up): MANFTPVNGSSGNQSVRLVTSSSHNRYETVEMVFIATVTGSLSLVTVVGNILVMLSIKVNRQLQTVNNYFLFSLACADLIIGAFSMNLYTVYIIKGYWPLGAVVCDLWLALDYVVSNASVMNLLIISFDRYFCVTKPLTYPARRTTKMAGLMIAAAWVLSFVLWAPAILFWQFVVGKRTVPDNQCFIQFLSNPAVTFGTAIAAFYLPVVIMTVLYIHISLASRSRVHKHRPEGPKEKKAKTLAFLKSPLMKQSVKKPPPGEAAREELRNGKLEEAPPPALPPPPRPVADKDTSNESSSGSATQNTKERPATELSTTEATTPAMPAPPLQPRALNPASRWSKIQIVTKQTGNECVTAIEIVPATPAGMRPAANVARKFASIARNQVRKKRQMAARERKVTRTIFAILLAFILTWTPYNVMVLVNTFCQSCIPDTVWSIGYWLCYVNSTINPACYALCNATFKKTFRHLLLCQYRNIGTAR

The inhibition is the relative decrease from the control value, in per cent. Regarding `CCOC(=O)CSc1nc2cc(C(=O)NCc3ccco3)ccc2c(=O)n1C1CCCCC1`, the cell count in experiment [1] came to 455. The inhibition in experiment [1] is 4.3% (inactive); in experiment [3], 10% (inactive); in experiment [7], 12.1% (inactive); in experiment [8], 18.6% (inactive). In addition, the inhibition of aggregation in experiment [2] is -11.8% (inactive). In addition, the results for the nuclei count in experiment [2] and in experiment [3] were 92% and 93.7%, respectively. Also, the results for the fluorescence slope in experiment [4] and in experiment [6] were -0.397 (inactive) and 0.00847 (inactive), respectively. In addition, in experiment [5], the NADPH fluorescence slope was -5.9e-05 (inactive).
Turning to `O=C(COC(=O)C1=COCCO1)Nc1ccccc1Oc1ccccc1`, the cell count in experiment [1] was found to be 672. Moreover, the inhibition was 9.6% (inactive) in experiment [1], -33.5% (inactive) in experiment [3], 1.11% (inactive) in experiment [7] and 8.4% (inactive) in experiment [8]. The inhibition of aggregation in experiment [2] is 31% (inactive). The figures for the nuclei count in experiment [2] and in experiment [3] were 90.2% and 103%, respectively. Besides, the fluorescence slope in experiment [4] is -0.541 (inactive); in experiment [6], 0.00561 (inactive). For the same compound, in experiment [5], the NADPH fluorescence slope was -2.5e-05 (inactive).
As for `O=C(COC(=O)c1ccc(Br)o1)Nc1ccc(S(=O)(=O)N2CCCC2)cc1`, the cell count in experiment [1] turned out to be 619. The inhibition in experiment [1] is -3.6% (inactive); in experiment [3] it was -150% (inactive); in experiment [7], 12.4% (inactive); in experiment [8] it was 11.3% (inactive). Moreover, the inhibition of aggregation in experiment [2] was -10.1% (inactive). Also, the nuclei count stood at 117% in experiment [2] and 130% in experiment [3]. Also, the fluorescence slope in experiment [4] is -0.208 (inactive); in experiment [6], 0.00525 (inactive). The NADPH fluorescence slope in experiment [5] is -2e-05 (inactive).
Turning to `Cc1ccc(OC(=O)NC2CCS(=O)(=O)C2)cc1C` (centres undefined), the cell count in experiment [1] was determined as 395. Also, the inhibition in experiment [1] was -0.3% (inactive); in experiment [3], -107% (inactive); in experiment [7], 12.7% (inactive); in experiment [8], 17.3% (inactive). Besides, the inhibition of aggregation in experiment [2] was -6.1% (inactive). Moreover, the nuclei count was 98.6% in experiment [2] and 116% in experiment [3]. Besides, the fluorescence slope is -0.617 (inactive) in experiment [4] and 0.00398 (inactive) in experiment [6]. For the same compound, in experiment [5], the NADPH fluorescence slope is -2.5e-07 (inactive).
`O=C(Nc1ccccc1)N1C(=O)C2(OCCO2)c2ccccc21`: in experiment [1], the cell count stood at 397. Also, the inhibition in experiment [1] is 6.5% (inactive); in experiment [3] it was -75.2% (inactive); in experiment [7], 14.1% (inactive); in experiment [8], 7.78% (inactive). Besides, the inhibition of aggregation in experiment [2] was -15.7% (inactive). Further, the nuclei count in experiment [2] turned out to be 91.7%; in experiment [3], 105%. For the same compound, the results for the fluorescence slope in experiment [4] and in experiment [6] were -0.542 (inactive) and 0.00486 (inactive), respectively. For the same compound, the NADPH fluorescence slope in experiment [5] is -0.000137 (inactive).
Turning to `Cc1ccc(NC(=O)COc2nc(C)cs2)cc1`, the cell count in experiment [1] worked out at 400. Further, the inhibition is 4.5% (inactive) in experiment [1], -48.8% (inactive) in experiment [3], 6.37% (inactive) in experiment [7] and 9.54% (inactive) in experiment [8]. Further, the inhibition of aggregation in experiment [2] is -3.7% (inactive). In addition, the nuclei count in experiment [2] is 100%; in experiment [3] it was 108%. Moreover, the fluorescence slope is -0.555 (inactive) in experiment [4] and 0.00704 (inactive) in experiment [6]. Besides, the NADPH fluorescence slope in experiment [5] is -5e-05 (inactive).
Turning to `COC(=O)c1ccccc1NC(=O)c1noc2c1CCC2`, the cell count in experiment [1] was 251. The inhibition in experiment [1] is 0.3% (inactive); in experiment [3] it was -15.1% (inactive); in experiment [7], 13.1% (inactive); in experiment [8], 22.8% (inactive). Moreover, the inhibition of aggregation in experiment [2] is 6.7% (inactive). Besides, the values for the nuclei count in experiment [2] and in experiment [3] were 100% and 120%, respectively. Further, the results for the fluorescence slope in experiment [4] and in experiment [6] were -0.597 (inactive) and 0.0051 (inactive), respectively. Moreover, the NADPH fluorescence slope in experiment [5] was -2.5e-05 (inactive).
For `Nc1c(C(=O)NCCc2ccccc2)nnn1Cc1ccccc1`, the cell count in experiment [1] amounted to 564. In addition, the inhibition in experiment [1] was 4.8% (inactive); in experiment [3], -6.5% (inactive); in experiment [7], -11.8% (inactive); in experiment [8] it was -13.7% (inactive). In experiment [2], the inhibition of aggregation was 24.6% (inactive). The nuclei count in experiment [2] stood at 69.8%; in experiment [3], 98.3%. The values for the fluorescence slope in experiment [4] and in experiment [6] were -0.571 (inactive) and 0.00544 (inactive), respectively. The NADPH fluorescence slope in experiment [5] is -4.3e-05 (inactive).
For the compound `CC(C)(C)OC(=O)N1CCC(C(=O)N2CCCCCC2)CC1`, the cell count in experiment [1] was 383. Besides, the inhibition was 4.6% (inactive) in experiment [1], -36.8% (inactive) in experiment [3], 7.78% (inactive) in experiment [7] and 11.9% (inactive) in experiment [8]. The inhibition of aggregation in experiment [2] was 0.1% (inactive). The nuclei count is 90% in experiment [2] and 97% in experiment [3]. For the same compound, the fluorescence slope in experiment [4] was -0.529 (inactive); in experiment [6], 0.00575 (inactive). Also, the NADPH fluorescence slope in experiment [5] is -8e-05 (inactive).
`CCCSc1nc2c(c(=O)[nH]c(=O)n2C)n1CCc1ccccc1`: the cell count in experiment [1] came to 413. Also, the inhibition in experiment [1] was 11.9% (inactive); in experiment [3], -76.3% (inactive); in experiment [7] it was 17.9% (inactive); in experiment [8] it was 4.39% (inactive). Further, the inhibition of aggregation in experiment [2] is 0.6% (inactive). In addition, the values for the nuclei count in experiment [2] and in experiment [3] were 107% and 110%, respectively. Further, the fluorescence slope in experiment [4] was -0.507 (inactive); in experiment [6], 0.00465 (inactive). The NADPH fluorescence slope in experiment [5] was -3.4e-05 (inactive).
As for `CC(C)(C)OC(=O)NC(CCNC=C1C(=O)OC(C)(C)OC1=O)C(=O)O` (centres undefined), the cell count in experiment [1] was found to be 255. For the same compound, the inhibition in experiment [1] was 7.2% (inactive); in experiment [3] it was -87% (inactive); in experiment [7], 5.28% (inactive); in experiment [8] it was 0.81% (inactive). Also, the inhibition of aggregation in experiment [2] is 12.3% (inactive). In addition, the nuclei count in experiment [2] turned out to be 106%; in experiment [3] it was 103%. Moreover, the fluorescence slope in experiment [4] was -0.299 (inactive); in experiment [6] it was 0.00613 (inactive). The NADPH fluorescence slope in experiment [5] was -5.2e-05 (inactive).
As to `CCCCOc1ccc(C(=O)Nc2ccc(N3CCN(C(=O)C(C)C)CC3)cc2)cc1`, in experiment [1], the cell count came to 825. Also, the inhibition in experiment [1] is -3.3% (inactive); in experiment [3], -59.7% (inactive); in experiment [7], 13.8% (inactive); in experiment [8] it was -10.4% (inactive). For the same compound, the inhibition of aggregation in experiment [2] is -19.5% (inactive). The nuclei count in experiment [2] amounted to 92.4%; in experiment [3], 115%. Also, the fluorescence slope is -0.44 (inactive) in experiment [4] and 0.0053 (inactive) in experiment [6]. Moreover, the NADPH fluorescence slope in experiment [5] is -1.7e-05 (inactive).
As for `Cc1ccc(C)c(N2C(=O)CN=C2Nc2ccccc2Cl)c1`, the cell count in experiment [1] was 441. Besides, the inhibition is 14.6% (inactive) in experiment [1], 18.2% (inactive) in experiment [3], 13% (inactive) in experiment [7] and 24.3% (inactive) in experiment [8]. In addition, the inhibition of aggregation in experiment [2] is 0.8% (inactive). In addition, the nuclei count worked out at 96.7% in experiment [2] and 113% in experiment [3]. The fluorescence slope in experiment [4] was -0.577 (inactive); in experiment [6], 0.00593 (inactive). Moreover, the NADPH fluorescence slope in experiment [5] is -4.1e-05 (inactive).
Turning to `COc1cccc(C(c2nnnn2Cc2ccccc2)N2CCN(C(=O)c3ccco3)CC2)c1OC` (centres undefined), in experiment [1], the cell count is 414. The inhibition is 4.3% (inactive) in experiment [1], -195% (inactive) in experiment [3], 8.65% (inactive) in experiment [7] and 11.2% (inactive) in experiment [8]. Also, the inhibition of aggregation in experiment [2] was 5% (inactive). Also, the values for the nuclei count in experiment [2] and in experiment [3] were 69.9% and 161%, respectively. Also, the fluorescence slope is -0.473 (inactive) in experiment [4] and 0.00486 (inactive) in experiment [6]. Besides, in experiment [5], the NADPH fluorescence slope is -2e-05 (inactive).
